# Numbered stars: 1 amine (or outer) side, 2 acyl side, 3 side chain; on linkers, the order of the positions; unused ones are H or OH. Bridge positions count the residues as written; N and C are the ends. Square brackets hold non-standard residues; d marks the D form. Peptide text beside a SMILES is read from it. I, II: the chains in the order shown. X1 = NC(=O)[C@H](Cc1cn(CCOCCOCCOCCC(=O)[*:2])nn1)N[*:1]; X2 = NC(=O)[C@H](Cc1cn(CC(=O)[*:2])nn1)N[*:1]; Tle = CC(C)(C)[C@H](N)C(=O)O; dDab = NCC[C@@H](N)C(=O)O; hSer = N[C@@H](CCO)C(=O)O; Dab = NCC[C@H](N)C(=O)O
# What was measured:
# Assay type in all cases: functional
# [1] = test system: Pseudomonas aeruginosa; assay: Antibacterial activity against Pseudomonas aeruginosa M-120 assessed as inhibition of bacterial growth after 16 hrs by broth microdilution method
# How it was run: (§1)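 MIC per CLSI broth microdilution. Strains streaked from glycerol stocks on blood agar, 16 h at 37 °C. Single colonies inoculated into cation-adjusted Mueller-Hinton broth (10 mg L–1 Mg2+, 25 mg L–1 Ca2+). Peptides serially diluted in this broth with 0.002% (v/v) final polysorbate-80 in polypropylene plates. Inoculum 5 × 10^5 CFU mL–1. Plates sealed, 16 h at 37 °C, growth scored visually. MIC in μg/mL, triplicates on two separate days.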
# [2] = test system: Pseudomonas aeruginosa; assay: Antibacterial activity against Pseudomonas aeruginosa producing NDM1 assessed as inhibition of bacterial growth after 16 hrs by broth microdilution method
# How it was run: (§2)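 CLSI broth microdilution. Strains grown from glycerol stocks on blood agar 16 h at 37 °C; colonies used to inoculate CAMHB containing 10 mg L–1 Mg2+ and 25 mg L–1 Ca2+. Peptides dissolved in CAMHB with 0.002% (v/v) final polysorbate-80, serially diluted in polypropylene plates; inoculum 5 × 10^5 CFU mL–1. Sealed, 16 h at 37 °C, growth scored visually. MIC in μg/mL; three or more measurements on multiple days.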
# [3] = test system: Staphylococcus aureus; assay: Antibacterial activity against methicillin resistant Staphylococcus aureus USA300 by measuring MIC after 16 hrs by broth microdilution method; how it was run: as §2
# [4] = test system: Acinetobacter baumannii; assay: Antibacterial activity against multidrug-resistant Acinetobacter baumannii assessed as inhibition of bacterial growth after 16 hrs by broth microdilution method; how it was run: as §2
# [5] = test system: Escherichia coli; assay: Antibacterial activity against Escherichia coli producing MCR2 assessed as inhibition of bacterial growth after 16 hrs by broth microdilution method; how it was run: as §1
# [6] = test system: Acinetobacter baumannii; assay: Antibacterial activity against Acinetobacter baumannii ATCC 9955 assessed as inhibition of bacterial growth after 16 hrs by broth microdilution method; how it was run: as §1
# [7] = test system: Acinetobacter baumannii; assay: Antibacterial activity against Acinetobacter baumannii NRZ 00687 producing NDM2 assessed as inhibition of bacterial growth after 16 hrs by broth microdilution method; how it was run: as §1
# [8] = test system: Escherichia coli; assay: Antibacterial activity against Escherichia coli ATCC 35218 assessed as inhibition of bacterial growth after 16 hrs by broth microdilution method; how it was run: as §1
# [9] = test system: Pseudomonas aeruginosa; assay: Antibacterial activity against Pseudomonas aeruginosa ATCC 27853 assessed as inhibition of bacterial growth after 16 hrs by broth microdilution method; how it was run: as §1
# [10] = test system: Klebsiella pneumoniae; assay: Antibacterial activity against Klebsiella pneumoniae producing NDM1 assessed as inhibition of bacterial growth after 16 hrs by broth microdilution method; how it was run: as §1
# [11] = test system: Escherichia coli; assay: Antibacterial activity against Escherichia coli producing MCR1 assessed as inhibition of bacterial growth after 16 hrs by broth microdilution method; how it was run: as §1
# [12] = test system: Pseudomonas aeruginosa; assay: Antibacterial activity against Pseudomonas aeruginosa NRZ 08418 producing NDM1 assessed as inhibition of bacterial growth after 16 hrs by broth microdilution method; how it was run: as §1
# [13] = test system: Klebsiella pneumoniae; assay: Antibacterial activity against Klebsiella pneumoniae ATCC 11228 assessed as inhibition of bacterial growth after 16 hrs by broth microdilution method; how it was run: as §1
# [14] = test system: Escherichia coli; assay: Antibacterial activity against Escherichia coli producing MCR3 assessed as inhibition of bacterial growth after 16 hrs by broth microdilution method; how it was run: as §1
# [15] = test system: Escherichia coli; assay: Antibacterial activity against Escherichia coli producing NDM1 assessed as inhibition of bacterial growth after 16 hrs by broth microdilution method; how it was run: as §2
# [16] = test system: Acinetobacter baumannii; assay: Antibacterial activity against Acinetobacter baumannii ATCC 17978 assessed as inhibition of bacterial growth after 16 hrs by broth microdilution method; how it was run: as §1
SMILES,MIC [1] [µg/mL],MIC [2] [µg/mL],MIC [3] [µg/mL],MIC [4] [µg/mL],MIC [5] [µg/mL],MIC [6] [µg/mL],MIC [7] [µg/mL],MIC [8] [µg/mL],MIC [9] [µg/mL],MIC [10] [µg/mL],MIC [11] [µg/mL],MIC [12] [µg/mL],MIC [13] [µg/mL],MIC [14] [µg/mL],MIC [15] [µg/mL],MIC [16] [µg/mL]
CC(C)C[C@@H]1NC(=O)[C@@H](CC(C)C)NC(=O)[C@H](CCN)NC(=O)[C@@H](NC(=O)[C@H](CCN)NC(=O)[C@@H](NC(=O)Cn2cc(C[C@H](NC(=O)CC[C@@H]3NC(=O)[C@H](CCN)NC(=O)[C@H](Cc4ccc(O)cc4)NC(=O)[C@H]([C@@H](C)O)NC(=O)[C@H](C(C)C)NC(=O)[C@@H]4CCCN4C(=O)[C@@H](C)NC(=O)[C@H](CO)NC(=O)[C@H](C)NC(=O)[C@H](C(C)(C)C)NC(=O)[C@H](CCO)NC(=O)[C@H](Cc4c[nH]c5ccccc45)NC(=O)[C@H](CCO)NC(=O)[C@@H](CCN)NC3=O)C(N)=O)nn2)[C@@H](C)O)CCNC(=O)[C@H]([C@@H](C)O)NC(=O)[C@H](CCN)NC(=O)[C@H](CCN)NC1=O (I: cyclo([dDab][hSer]W[hSer][Tle]AS[dA]PVTY[Dab]E) / II: T[Dab][Dab][Dab][dL]L[Dab][Dab]T; linker I:14-II:N via X2; lactam II:3-II:C),4,2,> 6.4,1,2,2,0.5,0.5,1,2,2,,,,,
CC(C)C[C@@H]1NC(=O)[C@@H](CC(C)C)NC(=O)[C@H](CCN)NC(=O)[C@@H](NC(=O)Cn2cc(C[C@H](NC(=O)CC[C@@H]3NC(=O)[C@H](CCN)NC(=O)[C@H](Cc4ccc(O)cc4)NC(=O)[C@H]([C@@H](C)O)NC(=O)[C@H](C(C)C)NC(=O)[C@@H]4CCCN4C(=O)[C@@H](C)NC(=O)[C@H](CO)NC(=O)[C@H](C)NC(=O)[C@H](C(C)(C)C)NC(=O)[C@H](CCO)NC(=O)[C@H](Cc4c[nH]c5ccccc45)NC(=O)[C@H](CCO)NC(=O)[C@@H](CCN)NC3=O)C(N)=O)nn2)CCNC(=O)[C@H]([C@@H](C)O)NC(=O)[C@H](CCN)NC(=O)[C@H](CCN)NC1=O (I: cyclo([dDab][hSer]W[hSer][Tle]AS[dA]PVTY[Dab]E) / II: [Dab][Dab][dL]L[Dab][Dab]T; linker I:14-II:N via X2; lactam II:1-II:C),64,32,> 64,32,32,64,64,,64,,,64,16,64,,
CC(C)C[C@@H]1NC(=O)[C@@H](CC(C)C)NC(=O)[C@H](CCN)NC(=O)[C@@H](NC(=O)[C@H](CCN)NC(=O)[C@@H](NC(=O)CCOCCOCCOCCn2cc(C[C@H](NC(=O)CC[C@@H]3NC(=O)[C@H](CCN)NC(=O)[C@H](Cc4ccc(O)cc4)NC(=O)[C@H]([C@@H](C)O)NC(=O)[C@H](C(C)C)NC(=O)[C@@H]4CCCN4C(=O)[C@@H](C)NC(=O)[C@H](CO)NC(=O)[C@H](C)NC(=O)[C@H](C(C)(C)C)NC(=O)[C@H](CCO)NC(=O)[C@H](Cc4c[nH]c5ccccc45)NC(=O)[C@H](CCO)NC(=O)[C@@H](CCN)NC3=O)C(N)=O)nn2)[C@@H](C)O)CCNC(=O)[C@H]([C@@H](C)O)NC(=O)[C@H](CCN)NC(=O)[C@H](CCN)NC1=O (I: cyclo([dDab][hSer]W[hSer][Tle]AS[dA]PVTY[Dab]E) / II: T[Dab][Dab][Dab][dL]L[Dab][Dab]T; linker I:14-II:N via X1; lactam II:3-II:C),8,4,> 64,4,16,8,2,2,4,,16,,8,,,
CC(C)C[C@@H]1NC(=O)[C@@H](Cc2ccccc2)NC(=O)[C@H](CCN)NC(=O)[C@@H](NC(=O)[C@H](CCN)NC(=O)[C@@H](NC(=O)[C@H](CCN)NC(=O)CC[C@@H]2NC(=O)[C@H](CCN)NC(=O)[C@H](Cc3ccc(O)cc3)NC(=O)[C@H]([C@@H](C)O)NC(=O)[C@H](C(C)C)NC(=O)[C@@H]3CCCN3C(=O)[C@@H](C)NC(=O)[C@H](CO)NC(=O)[C@H](C)NC(=O)[C@H](C(C)(C)C)NC(=O)[C@H](CCO)NC(=O)[C@H](Cc3c[nH]c4ccccc34)NC(=O)[C@H](CCO)NC(=O)[C@@H](CCN)NC2=O)[C@@H](C)O)CCNC(=O)[C@H]([C@@H](C)O)NC(=O)[C@H](CCN)NC(=O)[C@H](CCN)NC1=O (I: cyclo([dDab][hSer]W[hSer][Tle]AS[dA]PVTY[Dab]E) / II: [Dab]T[Dab][Dab][Dab][dF]L[Dab][Dab]T; amide I:14-II:N; lactam II:4-II:C),1.6,0.8,> 6.4,0.4,0.4,0.2,,,,0.4,,,0.2,0.4,0.1,0.4

# — ChEMBL document CHEMBL5030522, “A Convenient Chemoenzymatic Preparation of Chimeric Macrocyclic Peptide Antibiotics with Potent Activity against Gram-Negative Pathogens” (2021)
